Test results from paper PMC3623729 (Journal of medicinal chemistry, 2013).
“Also recorded” adds a separate entry of the source.

Tests used:
[1] = cited from earlier work
[2] = target: T1, human RXRα (Homo sapiens, UniProt P19793); assay: RXRE-luciferase reporter gene assay; type: cell-based; settings: for Max IR: maximum induction ratio observed: compounds tested at variable concentrations
T1 sequence (P19793 1-462): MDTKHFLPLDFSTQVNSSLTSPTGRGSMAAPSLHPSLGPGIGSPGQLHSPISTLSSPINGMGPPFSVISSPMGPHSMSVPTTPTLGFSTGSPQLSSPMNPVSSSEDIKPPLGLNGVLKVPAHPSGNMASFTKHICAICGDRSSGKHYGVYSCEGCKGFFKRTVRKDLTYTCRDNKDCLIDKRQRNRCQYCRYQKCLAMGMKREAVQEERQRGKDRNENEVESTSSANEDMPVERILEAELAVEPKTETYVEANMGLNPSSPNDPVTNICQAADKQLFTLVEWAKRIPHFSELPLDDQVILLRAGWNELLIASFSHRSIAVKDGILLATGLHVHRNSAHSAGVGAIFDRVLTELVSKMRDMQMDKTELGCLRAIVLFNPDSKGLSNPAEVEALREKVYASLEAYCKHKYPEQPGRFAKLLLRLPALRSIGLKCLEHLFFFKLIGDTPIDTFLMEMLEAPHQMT

[3] = test system: MCF-7 breast cancer cells; settings: cited from earlier work
[4] = target: T2, VDR (Homo sapiens, UniProt P11473); assay: VDR ultrafiltration affinity assay; type: binding
T2 sequence (P11473 1-427): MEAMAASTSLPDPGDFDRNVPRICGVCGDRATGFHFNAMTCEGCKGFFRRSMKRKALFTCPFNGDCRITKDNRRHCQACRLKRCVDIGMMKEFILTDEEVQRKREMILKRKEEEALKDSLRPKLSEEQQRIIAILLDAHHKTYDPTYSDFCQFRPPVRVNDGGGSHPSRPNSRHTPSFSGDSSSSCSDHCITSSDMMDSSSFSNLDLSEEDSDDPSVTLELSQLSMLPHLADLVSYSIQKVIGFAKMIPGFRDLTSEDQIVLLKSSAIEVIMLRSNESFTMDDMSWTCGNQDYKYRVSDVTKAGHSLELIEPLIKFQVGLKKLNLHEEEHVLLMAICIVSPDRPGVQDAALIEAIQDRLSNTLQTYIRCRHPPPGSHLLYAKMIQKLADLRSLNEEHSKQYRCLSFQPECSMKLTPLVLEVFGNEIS
Outline: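 Commercial VDR in storage buffer incubated with test ligand for 30 min at 37 °C, dark, shaking. Ultrafiltered at 12,000 × g, 4 °C, rinsed with ice-cold 50 mM ammonium acetate, 0.1 mM NaCl, pH 8.0. Bound ligand released in methanol with genistein internal standard, dried under N2, analysed by LC-ion trap TOF MS, both polarities, m/z 100–1500. Controls were boiled hVDR or no protein, with lithocholic acid and curcumin as positives.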

[5] = target: T2, VDR; assay: Competitive binding against curcumin for VDR; settings: equimolar concentration
[6] = test system: COS-1 cells; assay: % Cell Survival; type: cell-based; settings: concentration not given

Compound | RXR activity in words (active / inactive) [2] | Positive VDR signal [4] | Max IR: maximum induction ratio observed [2] | further results
NCCCn1c2c(c3ccc(N)cc3c1=O)C(=O)c1ccccc1-2 [Compound 3, 3-Amino-6-(3'-aminopropyl)-5H-indeno[1,2-c]isoquinoline-5,11-(6H)dione] | high activity | 1903415 | – | metabolism of the ketone group [1]: metabolized to an alcohol, which renders the compound inactive; apoptosis in MCF-7 cells [3]: induce apoptosis in MCF-7 breast cancer cells in a dose-dependent manner; competition with curcumin for binding to VDR [5]: did not compete
CCOC(=O)CNc1ccc2c3c(n(CCCN)c(=O)c2c1)-c1ccccc1C3=O [Compound 62] | – | 152467 | – | –
NCCCCn1c2c(c3ccccc3c1=O)C(=O)c1ccccc1-2 [Compound 80] | – | 3320824 | – | –
NCCCCCn1c2c(c3ccccc3c1=O)C(=O)c1ccccc1-2 [Compound 81] | – | 7877048 | – | –
NCCCCCCn1c2c(c3ccccc3c1=O)C(=O)c1ccccc1-2 [Compound 82] | – | 9397620 | – | –
C[N+](C)(C)CCCn1c2c(c3ccccc3c1=O)C(=O)c1ccccc1-2.[I-] [Compound 104, 6-(3-(Trimethylammonium)propyl)-5H-indeno[1,2-c]isoquinoline-5,11(6H)-dione Iodide] | inactive | – | NA (NA: Max IR not determined because IR < 2.) | –
CNCCCn1c2c(c3ccccc3c1=O)C(=O)c1ccccc1-2 [Compound 105, 6-(3-(Methylamino)propyl)-5H-indeno[1,2-c]isoquinoline-5,11(6H)-dione] | active; also recorded: high activity | – | – | –
O=C(O)CCn1c2c(c3ccccc3c1=O)C(=O)c1ccccc1-2 [Compound 106, 3-(5,11-Dioxo-5H-indeno[1,2-c]isoquinolin-6(11H)-yl)propanoic Acid] | inactive | – | NA (NA: Max IR not determined because IR < 2.) | –
NC(=O)CCn1c2c(c3ccccc3c1=O)C(=O)c1ccccc1-2 [Compound 107, 3-(5,11-Dioxo-5H-indeno[1,2-c]isoquinolin-6(11H)-yl)propanamide] | inactive | – | NA (NA: Max IR not determined because IR < 2.) | –
COCCCn1c2c(c3ccccc3c1=O)C(=O)c1ccccc1-2 [Compound 108, 6-(3-Methoxypropyl)-5H-indeno[1,2-c]isoquinoline-5,11(6H)-dione] | inactive | – | – | –
Cl.NCCCn1c2c(c3ccc(N)cc3c1=O)Cc1ccccc1-2 [Compound 124, 3-Amino-6-(3-aminopropyl)-6,11-dihydro-5H-indeno[1,2-c]isoquinolin-5-one] | good activity | 1422175 | – | –
N#Cc1ccc2c3c(n(CCCn4ccnc4)c(=O)c2c1)-c1ccccc1C3=O [Compound 127] | inactive; also recorded: lack of activity | – | – | –
N#Cc1ccc2c3c(n(CCCN4CCOCC4)c(=O)c2c1)-c1ccccc1C3=O [Compound 128] | inactive; also recorded: lack of activity | – | – | –
CC(C)(C)OC(=O)NCCCn1c2c(c3ccc(N)cc3c1=O)C(=O)c1ccccc1-2 [Compound 141] | inactivated | – | – | –
COc1cc2c3c(n(CCCN)c(=O)c2cc1OC)-c1ccc(F)cc1C3=O [Compound 160] | – | – | NA (NA: Max IR not determined because IR < 2.) | –

Continued, in another order:

RXR activity in words (active / inactive) [2] | Positive VDR signal [4] | Compound | Max IR: maximum induction ratio observed [2] | further results
high activity | 4013179 | NCCCn1c2c(c3ccccc3c1=O)C(=O)c1ccccc1-2 [Compound 79] | – | % Cell Survival ([6]; Table 3): 52.5%; EC50 [2]: 10.2 µM
inactive | – | CCCCn1c2c(c3ccccc3c1=O)C(=O)c1ccccc1-2 [Compound 109, 6-Butyl-5H-indeno[1,2-c]isoquinoline-5,11(6H)-dione] | – | –
detrimental for activity | – | CN(C)CCCn1c2c(c3ccc([N+](=O)[O-])cc3c1=O)C(=O)c1ccccc1-2 [Compound 113, 6-(3-(Dimethylamino)propyl)-3-nitro-5H-indeno[1,2-c]isoquinoline-5,11(6H)-dione] | NA (NA: Max IR not determined because IR < 2.) | –
inactive | – | O=C1c2ccccc2-c2c1c1ccc([N+](=O)[O-])cc1c(=O)n2CCCCO [Compound 120, 6-(4-Hydroxybutyl)-3-nitro-5H-indeno[1,2-c]isoquinoline-5,11(6H)-dione] | – | –
high activity | 2011978 | CN(C)CCCn1c2c(c3ccc(N)cc3c1=O)C(=O)c1ccccc1-2 [Compound 121, 3-Amino-6-(3-(dimethylamino)propyl)-5H-indeno[1,2-c]isoquinoline-5,11(6H)-dione] | – | –
detrimental for activity | – | CNCCCn1c2c(c3ccc([N+](=O)[O-])cc3c1=O)C(=O)c1ccccc1-2 [Compound 125] | NA (NA: Max IR not determined because IR < 2.) | –
high activity | 2155086 | CNCCCn1c2c(c3ccc(N)cc3c1=O)C(=O)c1ccccc1-2 [Compound 126] | – | –
active | – | CN(C)CCCn1c2c(c3ccc(C#N)cc3c1=O)C(=O)c1ccccc1-2 [Compound 129] | – | –
– | 4875144 | CC(=O)Nc1ccc2c3c(n(CCCN)c(=O)c2c1)-c1ccccc1C3=O [Compound 131] | – | –
inactive | – | CC(=O)Nc1ccc2c3c(n(CCCO)c(=O)c2c1)-c1ccccc1C3=O [Compound 132] | NA (NA: Max IR not determined because IR < 2.) | % Cell Survival ([6]; Table 7): 90.6%
inactive | – | O=C1c2ccccc2-c2c1c1ccc([N+](=O)[O-])cc1c(=O)n2CCCCl [Compound 133] | – | –
inactive | – | [N-]=[N+]=NCCCn1c2c(c3ccc([N+](=O)[O-])cc3c1=O)C(=O)c1ccccc1-2 [Compound 134] | – | –
detrimental for activity | – | NCCCn1c2c(c3ccc([N+](=O)[O-])cc3c1=O)C(=O)c1ccccc1-2 [Compound 135] | NA (NA: Max IR not determined because IR < 2.) | –
detrimental for activity | – | CC(=O)NCCCn1c2c(c3ccc([N+](=O)[O-])cc3c1=O)C(=O)c1ccccc1-2 [Compound 143] | – | –
significantly reduced the IR | – | CC(=O)NCCCn1c2c(c3ccc(N)cc3c1=O)C(=O)c1ccccc1-2 [Compound 144] | – | –
inactive | – | O=C1c2ccccc2-c2c1c1ccc([N+](=O)[O-])cc1c(=O)n2CCCO [Compound 145] | – | –
inactive | – | CN(C)c1ccc2c3c(n(CCCN)c(=O)c2c1)-c1ccccc1C3=O [Compound 149] | NA (NA: Max IR not determined because IR < 2.) | –
inactive | – | O=C1c2ccccc2-c2c1c1ccccc1c(=O)n2CCCO [Compound 151] | NA (NA: Max IR not determined because IR < 2.) | –
